Screening data as filed in PubChem.
Compounds with a hit are over-represented: about 3.5% of the library has one in this group of screens.
RGS4 inh: RGS4 inhibitors, primary screen, cell-based, HEK293 M3R inducible RGS4, calcium flux | Fluo-4 calcium flux; hits give high values; triggered by carbachol at its EC20 | 0.45% of 310,000 active | B-score at 10 µM;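 active = B-score, a plate-corrected calcium signal, over three deviations above library mean, with baseline fluorescence within five deviations of library mean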;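 note: RGS4 expression induced by doxycycline in cells with stable M3 receptor; B-score is computed from the integrated fluorescence ratio over baseline after carbachol; higher B-score means a larger calcium signal and so more RGS4 inhibition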
Target sequence (P49798 whole entry, looked up): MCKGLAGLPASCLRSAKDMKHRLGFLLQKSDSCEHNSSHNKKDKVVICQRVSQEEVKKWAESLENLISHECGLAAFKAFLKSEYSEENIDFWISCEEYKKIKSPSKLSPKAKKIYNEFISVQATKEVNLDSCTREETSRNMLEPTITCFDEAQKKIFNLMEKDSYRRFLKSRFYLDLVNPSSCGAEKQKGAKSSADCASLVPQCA
MrgX1 antag: antagonists of human MrgX1 receptor, primary screen, HEK293 cells, Fluo-4 calcium flux; Mas-related G-protein coupled receptor member X1 (Homo sapiens), Q96LB2; BAM8-22 antagonism; hits give low values; B-score at 10 µM; 1.3% of 310,000 active; AID 588676, 2011;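 active = calcium-response B-score plate-corrected more than 3 library SD below zero, starting fluorescence within 5 deviations, no agonist response on first addition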;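 note: peak minus trough fluorescence over baseline after final BAM8-22 challenge near maximal dose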
Target sequence (Q96LB2 whole entry, looked up): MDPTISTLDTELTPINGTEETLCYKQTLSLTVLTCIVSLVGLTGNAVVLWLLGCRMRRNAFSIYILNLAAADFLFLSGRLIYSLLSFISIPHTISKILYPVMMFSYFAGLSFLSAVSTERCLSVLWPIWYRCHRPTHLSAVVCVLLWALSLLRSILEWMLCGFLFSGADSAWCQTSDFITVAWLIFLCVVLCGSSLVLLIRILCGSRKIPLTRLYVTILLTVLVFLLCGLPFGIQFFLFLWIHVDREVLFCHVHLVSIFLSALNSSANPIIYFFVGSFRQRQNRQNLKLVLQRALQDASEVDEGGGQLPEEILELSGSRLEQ
MrgX1 allo act: positive allosteric modulators of MrgX1, primary screen, HEK293 cells, Fluo-4 calcium flux; Mas-related G-protein coupled receptor member X1 (Homo sapiens), Q96LB2; FDSS; hits give high values; B-score at 10 µM; 0.63% of 310,000 active; AID 588675, 2011;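 active = plate-corrected calcium response at least 3 library SD above typical, normal starting fluorescence, not activating the receptor alone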;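 note: compound read alongside a low EC10 to EC30 dose of BAM8-22 agonist; peak minus trough fluorescence over baseline measured at the second addition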
MrgX1 ag: agonists of human MrgX1 receptor, primary screen, HEK293 cells, Fluo-4 calcium flux | Fluo-4 calcium fluorescence, agonist mode; hits give high values | B-score at 10 µM | 0.44% of 310,000 active | AID 588627, 2011;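 active = calcium response B-score plate-corrected fluorescence ratio at least 3 library SD, with starting fluorescence B-score inside 5 SD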
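Test system: HEK293 cells stably expressing human MrgX1 receptor; amount: 15,000 cells per well; doses: compound delivered in addition one of three; times: overnight plating before 1 h dye loading; detection: Fluo-4 NW calcium-flux fluorescence, kinetic read; read-out basis: B-scored fluorescence response ratio; controls: positive and negative controls per plate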
RGS4 act: RGS4 potentiators or activators, primary screen, cell-based, HEK293 M3R inducible RGS4, calcium flux | B-score at 10 µM | 0.92% of 310,000 active | carbachol calcium flux Fluo4; hits give low values;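 active = B-score of the integrated calcium signal more than 4 SD below the library mean, with starting fluorescence not abnormally high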;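 note: negative B-score means reduced calcium response which marks RGS4 activation or potentiation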
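Assay system: Inducible-RGS4 HEK293 cells carrying M3 receptor | Schedule: Compound preincubation 20 min at room temperature before agonist | Signal: Kinetic calcium fluorescence imaging with Fluo4-AM dye, 2 µM | Read-out basis: B score from integrated fluorescence ratio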
RGS4 act valid: reduced carbachol calcium response, RGS4-induced M3R cells, confirmation, RGS4 activator project, cell-based, HEK293 M3R/RGS4 inducible, calcium flux, duplicate. inhibition, % at 10 µM. carbachol calcium flux Fluo4. AID 602282, 2012. 89% of 1,100 active. shares compounds with RGS4 act;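 active = inhibition above 3 SD of the buffer control wells, cut at about 41% in these data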;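 note: signal is the integrated peak-minus-minimum Fluo4 fluorescence over baseline ratio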
RGS4 act ctr: counter-screen for RGS4 activators: effect in non-induced cells; shares compounds with RGS4 act; HEK293 M3R non-induced RGS4, Fluo4 calcium flux; after carbachol challenge at its EC90; inhibition, % at 10 µM; 82% of 1,100 active; AID 602283;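 active = inhibition exceeding 3 SD of buffer-only control wells, cut at about 26% in these data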;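 note: percent drop in integrated peak-minus-baseline over baseline Fluo4 ratio after carbachol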
Starred values were filed as active, the others as inactive; i = inactive; . = no result shown.

SMILES	RGS4 inh	MrgX1 antag	MrgX1 allo act	MrgX1 ag	RGS4 act	RGS4 act valid	RGS4 act ctr
COc1cc2ccccc2cc1C(=O)N1CC(C)CC(C)C1 (stereo unspecified)	i	i	i	i	i	.	.
CCN1C(=O)[C@H]2[C@H]3[C@H](O)[C@H](O)C/C(=N\OC[C@@H](C)[C@H](OCc4ccccc4)C(C)C)[C@@H]3CC[C@H]2C1=O	i	i	i	i	i	.	.
O=c1/c(=C/c2cccc3ccccc23)sc2ncnn12	i	i	i	i	i	.	.
c1ccc(OCc2ccc(CCCN3CCOCC3)cc2)cc1	i	i	i	i	-8.1*	58*	84*
CC(C)c1ccc(OCC(=O)N2CCN(C(=O)c3ccco3)CC2)cc1	i	i	i	i	i	.	.
CCN(CC)CC(=O)N1c2ccccc2Sc2ccccc21	i	i	i	i	-8.5*	93*	81*
Cc1ccccc1-c1n[nH]c(=S)n1/N=C/C=C/c1ccco1	i	i	i	i	-8*	89*	44*
CN(C)c1ccc(/C=N/n2c(-c3ccccc3Br)n[nH]c2=S)cc1	i	i	i	i	-12*	94*	94*
O=C(c1cccc(C(F)(F)F)c1)C1CCCN(C(=O)/C=C/c2cnc[nH]2)C1 (stereo unspecified)	i	i	i	i	i	.	.
CCc1nn(CC(=O)NCCc2ccc(S(N)(=O)=O)cc2)c(=O)c2cc3sccc3n12	i	i	i	i	i	.	.
Cc1ccccc1CS(=O)(=O)CCC(=O)NCCCN1CCN(c2ccccc2F)CC1	i	i	i	i	i	.	.
CN(C)S(=O)(=O)c1cccc(C(=O)Nc2ccc(S(=O)(=O)N3CCCC3)cc2)c1	i	i	i	i	-7.9*	70*	84*
CC(C)N=C(N)N=C(N)Nc1ccc(Cl)cc1	.	i	i	i	.	.	.
Cc1ccc(C)c(S(=O)(=O)N2CCCC2CNC(=O)C(=O)NCCc2ccccc2)c1 (stereo unspecified)	i	i	i	i	-10*	80*	31*
CC(C)(C)c1ccccc1OCC(=O)Nc1ccccc1C(=O)NCc1cccnc1	i	i	i	i	-11*	88*	59*
Cc1cc(Nc2n[nH]c(N)c2C#N)ccc1F	i	i	i	i	i	.	.
COc1ccccc1NC(=O)c1cc2c(s1)-c1ccccc1S(=O)(=O)C2	i	i	i	i	i	.	.
Cc1ccc(O)c(NC(=O)c2cc(-c3cccs3)on2)c1	i	i	i	i	i	.	.
CCOC(=O)c1cc(-c2ccccc2)nc2nc(N(CC)CC)sc12	i	i	i	i	-9*	88*	76*
BrC(=C\c1ccccc1)/C=N/Nc1nc(N2CCOCC2)nc(N2CCOCC2)n1	i	i	i	i	i	.	.
O=C(O)c1ccc(N=C2NC(=O)C(CO)(CO)S2)cc1	i	i	i	i	i	.	.
CC(C)CCN1CCN(C2CSCCSC2)CC1CCO (stereo unspecified)	i	i	i	i	i	.	.
CCn1cc(C(=O)Nc2sc(C)c(C)c2C(=O)OC)cn1	i	i	i	i	i	.	.
CC(/C=N/n1c(-c2n[nH]c3c2CCC3)n[nH]c1=S)=C\c1ccco1	i	i	i	i	-9*	93*	90*
Cc1ccccc1NC(=S)N1CCN(Cc2ccc3c(c2)OCO3)CC1	i	i	i	i	i	.	.
SMILES	RGS4 inh	MrgX1 antag	MrgX1 allo act	MrgX1 ag	RGS4 act	RGS4 act valid	RGS4 act ctr
CCC(=O)Nc1nonc1-c1nc2ccccc2n1N(C(=O)CC)C(=O)CC	i	i	i	i	-8.6*	0	0
Cc1ccc(OS(=O)(=O)c2c(C)nn(C)c2Cl)c(C)c1	i	i	i	i	-9.9*	90*	93*
Cc1ccc(S(=O)(=O)N(CC2CO2)c2cc(Cl)ccc2Cl)cc1 (stereo unspecified)	i	i	i	i	i	.	.
CC(=O)c1sc(NC(=O)Cc2c(F)cccc2Cl)nc1C	i	i	i	i	i	.	.
CCN(Cc1ccccc1)Cc1ccc(OCc2ccccc2)cc1	i	i	i	i	-8.3*	93*	70*
Cc1cc2nc(C)n(CCCNC(=O)Nc3cccc4ccccc34)c2cc1C	i	i	i	i	i	.	.
COc1cc(O)c(CC=C(C)C)c(O)c1C(=O)CCc1ccc(O)cc1	i	i	i	i	-9.3*	91*	76*
Cc1cc2ncn(C(=O)c3c(-c4ccccc4Cl)noc3C)c2cc1C	i	i	i	i	-11*	94*	79*
Cc1ccc(C)c(N2CCN(C(=O)CN3C(=S)NC(C)(C)CC3C)CC2)c1 (stereo unspecified)	i	i	i	i	i	.	.
CCOCCCNS(=O)(=O)c1ccc(NC(=O)Cc2c(F)cccc2Cl)cc1	i	i	i	i	i	.	.
COc1ccc2cc3cc(C(=O)Nc4ccccc4N4CCN(C)CC4)oc3nc2c1	i	i	i	i	-8.9*	40*	0
CCCCOc1ccc(C(O)C(CN2CCCCC2)c2ccccc2)cc1 (stereo unspecified)	i	i	i	i	-7.6*	58*	84*
COC(=O)c1[nH]c2ccc(C)cc2c1NC(=O)CN1CCN(c2ccccc2)CC1	i	i	i	i	i	.	.
CC(=O)N1CCOc2ccc(S(=O)(=O)N3CCC(C(=O)Nc4ccc(C)cc4C)CC3)cc21	i	i	i	i	-8.6*	0	0
CCC1(CC)Cc2ccccc2C(=O)N1	i	i	i	i	i	.	.
O=C(O)CNC(=O)C(c1ccccc1)c1ccccc1	i	i	i	i	i	.	.
CCc1ccc(NS(=O)(=O)c2cccc3nsnc23)cc1	i	i	i	i	-8.6*	72*	84*
OCC1(CCc2ccccc2)CCN(C/C=C/c2ccccc2)CC1	i	i	i	i	i	.	.
CN1CCN(c2ncnc3c2c(-c2ccccc2)cn3-c2ccc(F)cc2)CC1	i	i	i	i	i	.	.
CCN(CC)C(=O)Oc1ccc2ccccc2c1Cl	i	i	i	i	i	.	.
